Values after ≈ are worked out from the molar mass of the structure shown. Active and inactive are the calls of the source. No cut-off for these calls is given here.
Experiments:
Candida albicans [1] = test: Antifungal activity against Candida albicans ATCC 24433 by microdilution method; type: functional
Procedure, shortened: (§1)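 Broth microdilution per NCCLS M27-A2 in MOPS-buffered RPMI with Alamar Blue, incubated at 30°C. Starting inoculum 1 × 10³ to 3 × 10⁴ cells/ml. End point MIC-2: 50% reduction in A570 against drug-free control. Duplicate runs, repeated on another day if they disagreed.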

Candida albicans [2] = test: Antifungal activity against Candida albicans ATCC 90028 by microdilution method; type: functional; procedure, shortened: as §1
Nakaseomyces glabratus [3] = test: Antifungal activity against Candida glabrata ATCC 48435 by microdilution method; type: functional; procedure, shortened: as §1
Pichia kudriavzevii [4] = test: Antifungal activity against Candida krusei ATCC 44507 by microdilution method; type: functional; procedure, shortened: as §1
Candida albicans [5] = test: Antifungal activity against Candida albicans ATCC 24433 in RPMI media by microdilution method; type: functional; procedure, shortened: as §1
Candida albicans [6] = test: Antifungal activity against Candida albicans ATCC 24433 in MEM media by microdilution method; type: functional
Procedure, shortened: (§2)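 Broth microdilution per NCCLS at 30°C, inoculum 1 × 10³ to 3 × 10⁴ cells/ml. Medium was MEM, SDB, YNB, Spider or Lee's, all without Alamar Blue. End point MIC-2: 50% drop in OD600 against drug-free control. RPMI run used MOPS-buffered RPMI with Alamar Blue read at 570 nm. Duplicates.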

Candida albicans [7] = test: Antifungal activity against Candida albicans ATCC 24433 in SDB media by microdilution method; type: functional; procedure, shortened: as §2
Candida albicans [8] = test: Antifungal activity against Candida albicans ATCC 24433 in YNB media by microdilution method; type: functional; procedure, shortened: as §2
Candida albicans [9] = test: Antifungal activity against Candida albicans ATCC 24433 in Lee's media by microdilution method; type: functional; procedure, shortened: as §2
Candida albicans [10] = test: Antifungal activity against Candida albicans ATCC 24433 in Spider media by microdilution method; type: functional; procedure, shortened: as §2
[11] = Cmax in Slc::ddY mouse at 10 mg/kg, po tid administered 1 hr post infection for 1 day; type: ADME, organism-based; set-up: dose 10 mg/kg, route oral; conditions: in vivo
[12] = Half life in Slc::ddY mouse at 10 mg/kg, po tid administered 1 hr post infection for 1 day; type: ADME, organism-based; set-up: dose 10 mg/kg, route oral; conditions: in vivo
Nakaseomyces glabratus [13] = test: Antifungal activity against Candida glabrata ATCC 48435 infected in Slc::ddY mouse assessed as survival rate at 3.3 mg/kg, po tid administered 1 hr post infection for 1 day measured on day 14; type: functional
Procedure, shortened: (§3)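 Five-week-old female Slc:ddY mice, made neutropenic with cyclophosphamide 200 mg/kg ip 4 days before and 1 day after infection. SDA-grown cells in 0.1% Tween 80 saline were injected into the tail vein: C. albicans 2.6 × 10⁴ cells, C. glabrata 2.4 × 10⁸ cells. Oral dosing at 1, 4 and 7 h post-infection. Controls got 5% glucose with 1% lactic acid. 10 mice/group; mortality followed 14 or 30 days.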

Nakaseomyces glabratus [14] = test: Antifungal activity against Candida glabrata ATCC 48435 infected in Slc::ddY mouse assessed as survival rate at 10 mg/kg, po tid administered 1 hr post infection for 1 day measured on day 14; type: functional; procedure, shortened: as §3
Candida albicans [15] = test: Inhibition of beta-1.6-glucan synthesis in Candida albicans ATCC 90028 assessed as [14C] glucose incorporation after 3 hrs; type: functional, organism-based
Procedure, shortened: (§4)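 Exponential cells suspended in RPMI 1640 (A595 about 0.6) with drug and [14C]glucose, 3 h at 30°C with occasional shaking. Cells extracted with 3% NaOH at 80°C for 1 h; mannan precipitated with Fehling's reagent. Insoluble fraction digested overnight with Zymolyase to separate β-1,6-glucan. Percent change in incorporated radioactivity against control.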

Nakaseomyces glabratus [16] = test: Inhibition of beta-1.6-glucan synthesis in Candida glabrata ATCC 48435 assessed as [14C] glucose incorporation after 3 hrs; type: functional, organism-based; procedure, shortened: as §4
Pichia kudriavzevii [17] = test: Inhibition of beta-1.6-glucan synthesis in Candida krusei ATCC 44507 assessed as [14C] glucose incorporation after 3 hrs; type: functional, organism-based; procedure, shortened: as §4
Candida albicans [18] = test: Inhibition of beta-1.6-glucan synthesis in Candida albicans ATCC 90028 assessed as [14C] glucose incorporation at 0.063 ug/ml after 3 hrs; type: functional, organism-based; procedure, shortened: as §4
Candida albicans [19] = test: Antifungal activity against Candida albicans ATCC 90028 assessed as degradation of mannan layer of the cell wall at 1 ug/ml after 6 hrs using fluorescein-conjugated concanavalin A stain by fluorescent microscopy; type: functional, organism-based
Procedure, shortened: (§5)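 Budding yeast at 1 × 10³ cells/ml exposed to drug in MOPS-buffered RPMI for 6 h with shaking (legend gives 30°C). Cells fixed in 3% glutaraldehyde/0.1 M phosphate for 2 h. For mannan: stained 30 min with 10 μg/ml fluorescein–concanavalin A, fluorescence microscopy. For TEM: 2% OsO4 postfix, Spurr's resin, uranyl acetate/lead citrate stained sections.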

Candida albicans [20] = test: Antifungal activity against Candida albicans ATCC 90028 assessed as degradation of mannan layer of the cell wall at >0.25 ug/ml after 6 hrs using fluorescein-conjugated concanavalin A stain by fluorescent microscopy; type: functional, organism-based; procedure, shortened: as §5
Candida albicans [21] = test: Antifungal activity against Candida albicans ATCC 90028 assessed as inhibition of adherence of fungal cell to human A549 cells; type: functional, organism-based
Procedure, shortened: (§6)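 Yeast pretreated with drug in MOPS-buffered RPMI at 30°C overnight without shaking. 100 or 200 cells in DPBS overlaid on confluent A549 monolayers (DMEM/10% FBS), 45 min at 37°C, 5% CO2. Washed, covered with SDA, colonies counted after 48 h at 30°C. Percent reduction of adherence; triplicate, mean ± SD.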

Nakaseomyces glabratus [22] = test: Antifungal activity against Candida glabrata ATCC 48435 assessed as inhibition of adherence of fungal cell to human A549 cells; type: functional, organism-based; procedure, shortened: as §6
Pichia kudriavzevii [23] = test: Antifungal activity against Candida krusei ATCC 44507 assessed as inhibition of adherence of fungal cell to human A549 cells; type: functional, organism-based; procedure, shortened: as §6
Candida albicans [24] = test: Antifungal activity against Candida albicans ATCC 90028 assessed as inhibition of hyphal elongation at 0.25 ug/ml in Lee's medium using crystal violet stain by light microscopy; type: functional, organism-based
Candida albicans [25] = test: Antifungal activity against Candida albicans ATCC 90028 assessed as inhibition of hyphal elongation at 0.25 ug/ml in HFM-7 medium using crystal violet stain by light microscopy; type: functional, organism-based
Candida albicans [26] = test: Antifungal activity against Candida albicans ATCC 90028 assessed as inhibition of hyphal elongation at 0.25 ug/ml in Spider medium using crystal violet stain by light microscopy; type: functional, organism-based
Candida albicans [27] = test: Antifungal activity against Candida albicans ATCC 90028 infected in reconstituted human vaginal epithelium tissue assessed as inhibition of fungal cell invasion in to the tissue at 0.25 ug/ml using […] and methylene blue stain by light microscopy; type: functional, organism-based
Procedure, shortened: (§7)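 RHVE (A431 keratinocytes) infected with 2 × 10⁶ ATCC 90028 cells that had been pretreated with drug. Drug also added to the maintenance medium. After 24 h at 37°C, 5% CO2, tissue fixed in formaldehyde; semithin sections stained with […]/methylene blue and examined by light microscopy.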

Candida albicans [28] = test: Antifungal activity against Candida albicans ATCC 90028 infected in reconstituted human vaginal epithelium tissue assessed as inhibition of fungal cell invasion in to the tissue at 1 ug/ml using […] and methylene blue stain by light microscopy; type: functional, organism-based; procedure, shortened: as §7
Saccharomyces cerevisiae [29] = test: Antifungal activity against Saccharomyces cerevisiae AY-10c expressing ScKRE6 gene by microdilution method; type: functional
Saccharomyces cerevisiae [30] = test: Antifungal activity against Saccharomyces cerevisiae CY-1a expressing ScKRE6 gene by microdilution method; type: functional
Saccharomyces cerevisiae [31] = test: Antifungal activity against Saccharomyces cerevisiae CY-3a expressing ScKRE6-CaSKN2 gene by microdilution method; type: functional
Saccharomyces cerevisiae [32] = test: Antifungal activity against Saccharomyces cerevisiae CY-4a expressing ScKRE6-CaKRE6 gene by microdilution method; type: functional
Saccharomyces cerevisiae [33] = test: Antifungal activity against Saccharomyces cerevisiae CY-5a expressing ScKRE6-CaSKN1 gene by microdilution method; type: functional
Candida albicans [34] = test: Antifungal activity against Candida albicans ATCC 90028 infected in Slc::ddY mouse assessed as survival rate at 10 mg/kg, po tid administered 1 hr post infection for 1 day measured on day 30; conditions: ATCC 90028, po
Candida albicans [35] = test: Antifungal activity against Candida albicans ATCC 90028 assessed as absence of outer layer of the cell wall at 1 ug/ml after 6 hrs by TEM; type: functional, organism-based; procedure, shortened: as §5

Row | Compound | MIC (Candida albicans [1]) [µg/mL] | MIC (Candida albicans [2]) [µg/mL] | MIC (Nakaseomyces glabratus [3]) [µg/mL] | MIC (Pichia kudriavzevii [4]) [µg/mL] | MIC (Candida albicans [5]) [µg/mL] | MIC (Candida albicans [6]) [µg/mL] | MIC (Candida albicans [7]) [µg/mL] | MIC (Candida albicans [8]) [µg/mL] | MIC (Candida albicans [9]) [µg/mL] | MIC (Candida albicans [10]) [µg/mL] | MIC (Saccharomyces cerevisiae [29]) [µg/mL] | MIC (Saccharomyces cerevisiae [30]) [µg/mL] | MIC (Saccharomyces cerevisiae [31]) [µg/mL] | MIC (Saccharomyces cerevisiae [32]) [µg/mL] | MIC (Saccharomyces cerevisiae [33]) [µg/mL] | also measured
1 | Cc1c(-c2ccccc2)c(N2CC[C@H](N(C)C)C2)n2c(nc3ncccc32)c1C#N | > 32 | > 32 | 0.125 (≈ 0.315 µM) | 0.5 (≈ 1.26 µM) | > 16 | > 16 | 4 (≈ 10.1 µM) | 16 (≈ 40.4 µM) | 0.125 (≈ 0.315 µM) | 0.125 (≈ 0.315 µM) | 0.25 (≈ 0.631 µM) | 0.5 (≈ 1.26 µM) | 0.25 (≈ 0.631 µM) | 0.25 (≈ 0.631 µM) | 0.25 (≈ 0.631 µM) | Cmax [11]: 710 ng/mL; half-life [12]: 4.4 h; survival at 3.3 mg/kg (Nakaseomyces glabratus [13]): 90%; survival at 10 mg/kg (Nakaseomyces glabratus [14]): 100%; inhibition (Candida albicans [15]): Active; inhibition (Nakaseomyces glabratus [16]): Active; inhibition (Pichia kudriavzevii [17]): Active; inhibition (Candida albicans [18]): Active; Activity (Candida albicans [19]): Active; Activity (Candida albicans [20]): Active; Activity (Candida albicans [21]): Active; Activity (Nakaseomyces glabratus [22]): Active; Activity (Pichia kudriavzevii [23]): Active; Activity (Candida albicans [24]): Active; Activity (Candida albicans [25]): Active; Activity (Candida albicans [26]): Active; Activity (Candida albicans [27]): Active; Activity (Candida albicans [28]): Active; survival at 10 mg/kg (Candida albicans [34]): 50%
2 | Cc1c(-c2ccccc2)c(N2CC[C@H](N(C)C)C2)n2c(nc3ccccc32)c1C#N | > 32 | > 32 | 0.016 (≈ 0.0405 µM) | 0.25 (≈ 0.632 µM) | > 16 | > 16 | 2 (≈ 5.06 µM) | 16 (≈ 40.5 µM) | 0.125 (≈ 0.316 µM) | 0.063 (≈ 0.159 µM) | 0.125 (≈ 0.316 µM) | 0.125 (≈ 0.316 µM) | 0.125 (≈ 0.316 µM) | 0.125 (≈ 0.316 µM) | 0.25 (≈ 0.632 µM) | Activity (Candida albicans [35]): Active
3 | CCc1c(C)c(C#N)c2nc3ccccc3n2c1NCCN(CC)CC | 8 (≈ 22.9 µM) | 16 (≈ 45.8 µM) | 1 (≈ 2.86 µM) | 16 (≈ 45.8 µM) | – | – | – | – | – | – | 8 (≈ 22.9 µM) | 8 (≈ 22.9 µM) | 8 (≈ 22.9 µM) | 16 (≈ 45.8 µM) | 16 (≈ 45.8 µM) | –

From ChEMBL document CHEMBL1671665, “Effect of beta-1,6-glucan inhibitors on the invasion process of Candida albicans: potential mechanism of their in vivo efficacy” (Antimicrob Agents Chemother, 2009)
